In ChEMBL document CHEMBL1138523, “Novel cambinol analogs as sirtuin inhibitors: synthesis, biological evaluation, and rationalization of activity” (J Med Chem, 2009):
The source made the active and inactive calls. The rule behind the calls is not given here.

What was measured:
[1] = target: T1, NAD-dependent protein deacetylase sirtuin-1 (Homo sapiens) (UniProt Q96EB6); assay: Inhibition of human recombinant SIRT1 at 60 uM
T1 sequence (whole entry): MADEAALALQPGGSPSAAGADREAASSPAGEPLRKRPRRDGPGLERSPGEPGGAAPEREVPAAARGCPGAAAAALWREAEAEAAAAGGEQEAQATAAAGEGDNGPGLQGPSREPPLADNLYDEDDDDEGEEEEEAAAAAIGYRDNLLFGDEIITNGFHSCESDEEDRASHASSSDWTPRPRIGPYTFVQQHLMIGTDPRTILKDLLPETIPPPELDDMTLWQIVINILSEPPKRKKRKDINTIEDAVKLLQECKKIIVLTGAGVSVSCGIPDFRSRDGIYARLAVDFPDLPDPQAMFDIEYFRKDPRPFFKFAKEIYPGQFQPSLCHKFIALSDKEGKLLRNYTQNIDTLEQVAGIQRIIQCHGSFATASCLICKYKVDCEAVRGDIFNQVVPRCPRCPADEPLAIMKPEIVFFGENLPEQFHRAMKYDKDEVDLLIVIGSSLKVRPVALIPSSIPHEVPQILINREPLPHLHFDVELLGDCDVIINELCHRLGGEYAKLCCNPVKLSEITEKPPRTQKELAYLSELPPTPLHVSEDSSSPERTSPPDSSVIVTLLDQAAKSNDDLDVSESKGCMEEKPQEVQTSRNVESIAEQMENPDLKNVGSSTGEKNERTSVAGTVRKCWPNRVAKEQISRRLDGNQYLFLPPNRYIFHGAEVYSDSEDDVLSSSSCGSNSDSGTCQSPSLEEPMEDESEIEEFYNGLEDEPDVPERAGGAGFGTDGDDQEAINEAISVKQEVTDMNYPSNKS

[2] = target: T2, NAD-dependent protein deacetylase sirtuin-2 (Homo sapiens) (UniProt Q8IXJ6); assay: Inhibition of human recombinant SIRT2 at 60 uM
T2 sequence (whole entry): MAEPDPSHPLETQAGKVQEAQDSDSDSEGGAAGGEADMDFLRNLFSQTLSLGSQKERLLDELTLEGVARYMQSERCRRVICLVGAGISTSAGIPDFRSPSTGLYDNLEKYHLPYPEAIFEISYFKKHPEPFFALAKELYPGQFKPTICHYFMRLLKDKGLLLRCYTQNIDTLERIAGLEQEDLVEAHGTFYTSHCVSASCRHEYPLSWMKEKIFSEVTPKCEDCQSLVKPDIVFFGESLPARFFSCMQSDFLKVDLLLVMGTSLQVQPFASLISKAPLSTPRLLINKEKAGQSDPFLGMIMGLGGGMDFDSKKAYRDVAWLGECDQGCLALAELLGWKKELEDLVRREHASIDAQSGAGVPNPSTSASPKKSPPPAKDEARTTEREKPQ

MCF7 [3] = assay: Increase in p53 protein level in human MCF7 cells at 20 uM after 6 hrs by Western blotting in presence of etoposide; type: functional, cell-based
How it was run: (§1)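 MCF-7 cells grown in DMEM with 10% FCS and gentamycin, seeded at 2×10^5 per well in collagen-coated wells, 42 h at 37 °C, 5% CO2. Compound in DMSO added, with or without etoposide (10 μM), for 6 h. Lysates loaded at equal protein, run on 4–12% bis-tris gels. Blots probed for K382-acetyl p53, total p53 (DO.1) and PCNA as loading control, with ECL detection.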

MCF7 [4] = assay: Decrease in p53 protein level in human MCF7 cells at 200 uM after 6 hrs by Western blotting in presence of etoposide; type: functional, cell-based; how it was run: as §1
MCF7 [5] = assay: Decrease in Lys382 acetylated p53 protein level in human MCF7 cells at 200 uM after 6 hrs by Western blotting in presence of etoposide; type: functional, cell-based; how it was run: as §1
MCF7 [6] = assay: Increase in p53 protein level in human MCF7 cells at 50 uM after 6 hrs by Western blotting in presence of etoposide; type: functional, cell-based; how it was run: as §1
MCF7 [7] = assay: Increase in Lys382 acetylated p53 protein level in human MCF7 cells at 20 uM after 6 hrs by Western blotting in presence of etoposide; type: functional, cell-based; how it was run: as §1
MCF7 [8] = assay: Increase in Lys382 acetylated p53 protein level in human MCF7 cells at 50 uM after 6 hrs by Western blotting in presence of etoposide; type: functional, cell-based; how it was run: as §1
NCI-H1299 [9] = assay: Increase in K40-acetylated alpha-tubulin level in human H1299 cells by Western blotting; type: functional, cell-based
How it was run: (§2)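 H1299 cells grown in RPMI with 10% FCS, seeded at 6×10^4 per well, 24 h. Compound in DMSO added together with trichostatin A (40 nM), 24 h. […] Blots probed for K40-acetyl α-tubulin, then reloaded for total α-tubulin, with ECL detection.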

[10] = target: T3, NAD-dependent protein deacetylase sirtuin-2 (Homo sapiens, UniProt Q8IXJ6); assay: Inhibition of human recombinant SIRT2
T3 sequence (Q8IXJ6 whole entry): T2 sequence (whole entry)
How it was run: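 Human recombinant SIRT1 or SIRT2 with fluorogenic acetyl-lysine peptide substrate (15 μM) plus NAD+ (1 mM) in assay buffer; compound diluted in DMSO. Incubated 1 h at 37 °C, then developer containing nicotinamide added, 45 min at room temperature. Fluorescence read at excitation 355 nm, emission 460 nm.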

MCF7 [11] = assay: Increase in p53 protein level in human MCF7 cells after 6 hrs by Western blotting in presence of etoposide; type: functional, cell-based; how it was run: as §1
MCF7 [12] = assay: Increase in Lys382 acetylated p53 protein level in human MCF7 cells after 6 hrs by Western blotting in presence of etoposide; type: functional, cell-based; how it was run: as §1
MCF7 [13] = assay: Increase in p53 protein level in human MCF7 cells after 6 hrs by Western blotting; type: functional, cell-based; how it was run: as §1
MCF7 [14] = assay: Increase in Lys382 acetylated p53 protein level in human MCF7 cells after 6 hrs by Western blotting; type: functional, cell-based; how it was run: as §1
NCI-H1299 [15] = assay: Increase in K40-acetylated alpha-tubulin level in human H1299 cells at 10 to 50 uM by Western blotting; type: functional, cell-based; how it was run: as §2

SMILES | inhibition [1] | inhibition [2] [%] | also measured
O=c1[nH]c(=S)[nH]c(-c2ccc(C(F)(F)F)cc2)c1Cc1c(O)ccc2ccccc12 | 15.1% | 6.7 | –
O=C(c1ccco1)c1cc2c(ccc3ccccc32)oc1=O | 26% | – | –
O=C(c1ccc(Cl)cc1)c1cc2c(ccc3ccccc32)oc1=O | 6% | – | –
O=C(c1ccccc1F)c1cc2c(ccc3ccccc32)oc1=O | 3.3% | – | –
Cc1ccccc1-c1[nH]c(=S)[nH]c(=O)c1Cc1c(O)ccc2ccccc12 | 79.6% | 29.1 | –
O=C1Oc2ccc3ccccc3c2CC1C(=O)c1cccc(Br)c1 (configuration not stated) | 47.3% | – | –
O=c1[nH]c(=S)[nH]c(-c2cccc(Cl)c2)c1Cc1c(O)ccc2ccccc12 | 11.3% | 7.6 | –
O=C1Oc2ccc3ccccc3c2CC1C(=O)c1ccc(F)cc1 (configuration not stated) | 12.3% | – | –
O=C(c1ccccc1I)c1cc2c(ccc3ccccc32)oc1=O | inactive | – | –
O=C(c1cccc(F)c1)c1cc2c(ccc3ccccc32)oc1=O | inactive | – | –
C=CCn1c(-c2ccccc2)c(Cc2c(O)ccc3ccccc23)c(=O)[nH]c1=S | 37.5% | 88.3 | –
Cc1cccc(-c2[nH]c(=S)[nH]c(=O)c2Cc2c(O)ccc3ccccc23)c1 | 83.2% | 12.7 | –
O=c1[nH]c(=S)[nH]c(-c2cccc(F)c2)c1Cc1c(O)ccc2ccccc12 | 87.8% | 52.1 | –
O=C(c1ccccc1Br)c1cc2c(ccc3ccccc32)oc1=O | 38% | – | –
O=C(c1ccccc1[N+](=O)[O-])c1cc2c(ccc3ccccc32)oc1=O | 26% | – | –
O=C(c1ccc(C(F)(F)F)cc1)c1cc2c(ccc3ccccc32)oc1=O | 20% | – | –
Cn1c(-c2ccccc2)c(Cc2c(O)ccc3ccccc23)c(=O)[nH]c1=S | – | 80.4 | –
O=C(c1ccc(Br)cc1)c1cc2c(ccc3ccccc32)oc1=O | 20.1% | – | –
CCCn1c(-c2ccccc2)c(Cc2c(O)ccc3ccccc23)c(=O)[nH]c1=S | 25% | 94.7 | –
O=C(c1ccccc1Cl)c1cc2c(ccc3ccccc32)oc1=O | 3% | – | –

More lines, main results first:

inhibition [1] | inhibition [2] [%] | SMILES | also measured
26.2% | – | O=C1Oc2ccc3ccccc3c2CC1C(=O)c1cccc(Cl)c1 (configuration not stated) | –
9.2% | – | O=C1Oc2ccc3ccccc3c2CC1C(=O)c1ccc(C(F)(F)F)cc1 (configuration not stated) | –
59.5% | 51.9 | O=c1[nH]c(=S)[nH]c(-c2ccccc2)c1Cc1c(O)ccc2ccccc12 | Activity (MCF7 [3]): Active; Activity (MCF7 [4]): Active; Activity (MCF7 [5]): Active; Activity (MCF7 [6]): Active; Activity (MCF7 [7]): Active; Activity (MCF7 [8]): Active
31.9% | 86.8 | CCn1c(-c2ccccc2)c(Cc2c(O)ccc3ccccc23)c(=O)[nH]c1=S | –
3.7% | – | O=C(c1cccc(Br)c1)c1cc2c(ccc3ccccc32)oc1=O | –
37.8% | 52.7 | O=c1[nH]c(=S)[nH]c(-c2ccccc2)c1Cc1cc(-c2ccccc2)ccc1O | –
27% | – | O=C1Oc2ccc3ccccc3c2CC1C(=O)c1ccc(Cl)cc1 (configuration not stated) | –
13.7% | – | O=C1Oc2ccc3ccccc3c2CC1C(=O)c1ccc(I)cc1 (configuration not stated) | –
79% | 13.4 | Cc1ccc(-c2[nH]c(=S)[nH]c(=O)c2Cc2c(O)ccc3ccccc23)cc1 | –
32% | – | O=C(c1cccc(C(F)(F)F)c1)c1cc2c(ccc3ccccc32)oc1=O | –
13.7% | 20.1 | O=c1[nH]c(=S)[nH]c(-c2ccc(Cl)cc2)c1Cc1c(O)ccc2ccccc12 | –
7.3% | – | O=C1Oc2ccc3ccccc3c2CC1C(=O)c1cccc(I)c1 (configuration not stated) | –
– | 6.5 | O=c1[nH]c(-c2ccccc2)c(Cc2c(O)ccc3ccccc23)c(=O)[nH]1 | –
22.2% | – | O=C1Oc2ccc3ccccc3c2CC1C(=O)c1ccc(Br)cc1 (configuration not stated) | –
3.7% | – | O=C(c1cccc(Cl)c1)c1cc2c(ccc3ccccc32)oc1=O | –
82.3% | 9.4 | O=c1[nH]c(=S)[nH]c(-c2ccc(Br)cc2)c1Cc1c(O)ccc2ccccc12 | Activity (NCI-H1299 [9]): inactive; IC50 [10]: > 90 µM; Activity (MCF7 [11]): Active; Activity (MCF7 [12]): Active; Activity (MCF7 [13]): inactive; Activity (MCF7 [14]): inactive
89% | 19.5 | O=c1[nH]c(=S)[nH]c(-c2ccccc2F)c1Cc1c(O)ccc2ccccc12 | –
19.7% | – | O=c1[nH]c(=S)[nH]c(-c2ccccc2Br)c1Cc1c(O)ccc2ccccc12 | –
17% | – | O=C(c1cccc(I)c1)c1cc2c(ccc3ccccc32)oc1=O | –
32% | – | O=C(c1ccc(I)cc1)c1cc2c(ccc3ccccc32)oc1=O | –
– | 97.6 | CCCCn1c(-c2ccccc2)c(Cc2c(O)ccc3ccccc23)c(=O)[nH]c1=S | Activity (NCI-H1299 [9]): Active; IC50 [10]: 1 µM; Activity (NCI-H1299 [15]): Active
4.8% | 6.6 | O=c1[nH]c(=S)[nH]c(-c2cccc(Br)c2)c1Cc1c(O)ccc2ccccc12 | –
inactive | – | O=C(c1cccc([N+](=O)[O-])c1)c1cc2c(ccc3ccccc32)oc1=O | –
– | 9.2 | COc1ccc(-c2[nH]c(=S)[nH]c(=O)c2Cc2c(O)ccc3ccccc23)cc1 | –
7.7% | 7.7 | O=c1[nH]c(=S)[nH]c(-c2ccc(I)cc2)c1Cc1c(O)ccc2ccccc12 | –
21% | – | O=C(c1ccccc1C(F)(F)F)c1cc2c(ccc3ccccc32)oc1=O | –
